Source: ChEMBL document CHEMBL3425439, “Disubstituted Bis-THF Moieties as New P2 Ligands in Nonpeptidal HIV-1 Protease Inhibitors (II)” (J Med Chem, 2015)
pEC50: −log10 of the molar value.

The compounds below were run on Human immunodeficiency virus 1 (assay: Ratio of EC50 for HIV-1 M3 harboring protease L10I, K20R, M36I, G48V, I62V, A71V, V82A, I93L mutant to EC50 for wild type HIV-1 3B). Details: not given.
Assay type: functional

SMILES	Ratio EC50
CNc1nc2ccc(S(=O)(=O)N(CC(C)C)C[C@@H](O)[C@H](Cc3ccccc3)NC(=O)O[C@H]3CO[C@H]4OC[C@H](Cl)[C@H]43)cc2o1	1.6
COc1ccc(S(=O)(=O)N(CC(C)C)C[C@@H](O)[C@H](Cc2ccccc2)NC(=O)O[C@H]2CO[C@H]3OC[C@H](O)[C@H]32)cc1	0.2
COc1ccc(S(=O)(=O)N(CC(C)C)C[C@@H](O)[C@H](Cc2ccccc2)NC(=O)O[C@H]2CO[C@H]3OC[C@H](OCC(=O)NCc4ccccc4)[C@H]32)cc1	1.7
CNC(=O)CO[C@H]1CO[C@@H]2OC[C@H](OC(=O)N[C@@H](Cc3ccccc3)[C@H](O)CN(CC(C)C)S(=O)(=O)c3ccc(OC)cc3)[C@@H]21	1.2
COc1ccc(S(=O)(=O)N(CC(C)C)C[C@@H](O)[C@H](Cc2ccccc2)NC(=O)O[C@H]2CO[C@H]3OC[C@H](OCC(=O)N(C)C)[C@H]32)cc1	0.8

Each compound was assayed on Human immunodeficiency virus 1 (assay: Antiviral activity against wild type HIV-1 3B infected in human MT4 cells assessed as inhibition of viral replication after 3 days by GFP reporter gene assay in presence of human serum). Details: Human immunodeficiency virus 1, 3B, MT4, 72 h.
Assay type: functional, organism-based

SMILES	pEC50
CNc1nc2ccc(S(=O)(=O)N(CC(C)C)C[C@@H](O)[C@H](Cc3ccccc3)NC(=O)O[C@H]3CO[C@H]4OC[C@H](Cl)[C@H]43)cc2o1	8.38
COc1ccc(S(=O)(=O)N(CC(C)C)C[C@@H](O)[C@H](Cc2ccccc2)NC(=O)O[C@H]2CO[C@H]3OC[C@H](O)[C@H]32)cc1	7.91
COc1ccc(S(=O)(=O)N(CC(C)C)C[C@@H](O)[C@H](Cc2ccccc2)NC(=O)O[C@H]2CO[C@H]3OC[C@H](OCC(=O)NCc4ccccc4)[C@H]32)cc1	8.34
CNC(=O)CO[C@H]1CO[C@@H]2OC[C@H](OC(=O)N[C@@H](Cc3ccccc3)[C@H](O)CN(CC(C)C)S(=O)(=O)c3ccc(OC)cc3)[C@@H]21	7.79
COc1ccc(S(=O)(=O)N(CC(C)C)C[C@@H](O)[C@H](Cc2ccccc2)NC(=O)O[C@H]2CO[C@H]3OC[C@H](OCC(=O)N(C)C)[C@H]32)cc1	8.15

These compounds were tested on Human immunodeficiency virus 1 (assay: Antiviral activity against HIV-1 M1 harboring protease L10I, M46I, I64V, I84V, L90M, I93L mutant infected in human MT4 cells assessed as inhibition of viral replication after 3 days by GFP reporter gene assay). Details: Human immunodeficiency virus 1, M1, MT4, 72 h.
Assay type: functional, organism-based
Procedure, shortened: (§1)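 Cell-based replication assay in MT4 cells carrying an LTR-GFP readout (HIV tat drives GFP). Serial compound concentrations were mixed with cells at 150 000 cells/mL and 200 CCID50 of virus, incubated 3 days at 37 °C, 5% CO2. Percent inhibition per concentration gave dose-response curves for EC50/pEC50. Run in quadruplicate. Mock-infected parallel cultures at the same concentrations gave CC50.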

SMILES	pEC50
CNc1nc2ccc(S(=O)(=O)N(CC(C)C)C[C@@H](O)[C@H](Cc3ccccc3)NC(=O)O[C@H]3CO[C@H]4OC[C@H](Cl)[C@H]43)cc2o1	9.15
COc1ccc(S(=O)(=O)N(CC(C)C)C[C@@H](O)[C@H](Cc2ccccc2)NC(=O)O[C@H]2CO[C@H]3OC[C@H](O)[C@H]32)cc1	8.16
COc1ccc(S(=O)(=O)N(CC(C)C)C[C@@H](O)[C@H](Cc2ccccc2)NC(=O)O[C@H]2CO[C@H]3OC[C@H](OCC(=O)NCc4ccccc4)[C@H]32)cc1	8.48
CNC(=O)CO[C@H]1CO[C@@H]2OC[C@H](OC(=O)N[C@@H](Cc3ccccc3)[C@H](O)CN(CC(C)C)S(=O)(=O)c3ccc(OC)cc3)[C@@H]21	7.84
COc1ccc(S(=O)(=O)N(CC(C)C)C[C@@H](O)[C@H](Cc2ccccc2)NC(=O)O[C@H]2CO[C@H]3OC[C@H](OCC(=O)N(C)C)[C@H]32)cc1	8.15

These compounds were tested on Human immunodeficiency virus 1 (assay: Antiviral activity against wild type HIV-1 3B infected in human MT4 cells assessed as inhibition of viral replication after 3 days by GFP reporter gene assay). Details: Human immunodeficiency virus 1, 3B, MT4, 72 h.
Assay type: functional, organism-based
Procedure, shortened: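 MT4 cells (150 000 cells/mL) were infected with wild-type HIV-1/LAI at 200 CCID50 across a compound concentration range. Plates were incubated 3 days at 37 °C and 5% CO2. Replication was read as GFP driven by HIV-tat binding LTR sequences. EC50 was taken from dose-response curves of percent inhibition, in quadruplicate. Mock-infected parallel cultures gave CC50 from reduced GFP.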

SMILES	pEC50
CNc1nc2ccc(S(=O)(=O)N(CC(C)C)C[C@@H](O)[C@H](Cc3ccccc3)NC(=O)O[C@H]3CO[C@H]4OC[C@H](Cl)[C@H]43)cc2o1	9.30
COc1ccc(S(=O)(=O)N(CC(C)C)C[C@@H](O)[C@H](Cc2ccccc2)NC(=O)O[C@H]2CO[C@H]3OC[C@H](O)[C@H]32)cc1	8.19
COc1ccc(S(=O)(=O)N(CC(C)C)C[C@@H](O)[C@H](Cc2ccccc2)NC(=O)O[C@H]2CO[C@H]3OC[C@H](OCC(=O)NCc4ccccc4)[C@H]32)cc1	9.22
CNC(=O)CO[C@H]1CO[C@@H]2OC[C@H](OC(=O)N[C@@H](Cc3ccccc3)[C@H](O)CN(CC(C)C)S(=O)(=O)c3ccc(OC)cc3)[C@@H]21	8.16
COc1ccc(S(=O)(=O)N(CC(C)C)C[C@@H](O)[C@H](Cc2ccccc2)NC(=O)O[C@H]2CO[C@H]3OC[C@H](OCC(=O)N(C)C)[C@H]32)cc1	8.42

The compounds below were run on Human immunodeficiency virus 1 (assay: Antiviral activity against HIV-1 M2 harboring protease L10I, I13V, M46I, I50V, L63P, L76V mutant infected in human MT4 cells assessed as inhibition of viral replication after 3 days by GFP reporter gene assay). Details: Human immunodeficiency virus 1, M2, MT4, 72 h.
Assay type: functional, organism-based
Procedure, shortened: as §1

SMILES	pEC50
CNc1nc2ccc(S(=O)(=O)N(CC(C)C)C[C@@H](O)[C@H](Cc3ccccc3)NC(=O)O[C@H]3CO[C@H]4OC[C@H](Cl)[C@H]43)cc2o1	8.68
COc1ccc(S(=O)(=O)N(CC(C)C)C[C@@H](O)[C@H](Cc2ccccc2)NC(=O)O[C@H]2CO[C@H]3OC[C@H](O)[C@H]32)cc1	8.17
COc1ccc(S(=O)(=O)N(CC(C)C)C[C@@H](O)[C@H](Cc2ccccc2)NC(=O)O[C@H]2CO[C@H]3OC[C@H](OCC(=O)NCc4ccccc4)[C@H]32)cc1	8.36
CNC(=O)CO[C@H]1CO[C@@H]2OC[C@H](OC(=O)N[C@@H](Cc3ccccc3)[C@H](O)CN(CC(C)C)S(=O)(=O)c3ccc(OC)cc3)[C@@H]21	7.80
COc1ccc(S(=O)(=O)N(CC(C)C)C[C@@H](O)[C@H](Cc2ccccc2)NC(=O)O[C@H]2CO[C@H]3OC[C@H](OCC(=O)N(C)C)[C@H]32)cc1	7.94

Each compound was assayed on Human immunodeficiency virus 1 (assay: Antiviral activity against HIV-1 M3 harboring protease L10I, K20R, M36I, G48V, I62V, A71V, V82A, I93L mutant infected in human MT4 cells assessed as inhibition of viral replication after 3 days by GFP reporter gene assay). Details: Human immunodeficiency virus 1, M3, MT4, 72 h.
Assay type: functional, organism-based
Procedure, shortened: as §1

SMILES	pEC50
CNc1nc2ccc(S(=O)(=O)N(CC(C)C)C[C@@H](O)[C@H](Cc3ccccc3)NC(=O)O[C@H]3CO[C@H]4OC[C@H](Cl)[C@H]43)cc2o1	9.15
COc1ccc(S(=O)(=O)N(CC(C)C)C[C@@H](O)[C@H](Cc2ccccc2)NC(=O)O[C@H]2CO[C@H]3OC[C@H](O)[C@H]32)cc1	8.80
COc1ccc(S(=O)(=O)N(CC(C)C)C[C@@H](O)[C@H](Cc2ccccc2)NC(=O)O[C@H]2CO[C@H]3OC[C@H](OCC(=O)NCc4ccccc4)[C@H]32)cc1	9.00
CNC(=O)CO[C@H]1CO[C@@H]2OC[C@H](OC(=O)N[C@@H](Cc3ccccc3)[C@H](O)CN(CC(C)C)S(=O)(=O)c3ccc(OC)cc3)[C@@H]21	8.08
COc1ccc(S(=O)(=O)N(CC(C)C)C[C@@H](O)[C@H](Cc2ccccc2)NC(=O)O[C@H]2CO[C@H]3OC[C@H](OCC(=O)N(C)C)[C@H]32)cc1	8.54

Each compound was assayed on Human immunodeficiency virus 1 (assay: Ratio of EC50 for HIV-1 M2 harboring protease L10I, I13V, M46I, I50V, L63P, L76V mutant to EC50 for wild type HIV-1 3B). Details: not given.
Assay type: functional

SMILES	Ratio EC50
CNc1nc2ccc(S(=O)(=O)N(CC(C)C)C[C@@H](O)[C@H](Cc3ccccc3)NC(=O)O[C@H]3CO[C@H]4OC[C@H](Cl)[C@H]43)cc2o1	4.6
COc1ccc(S(=O)(=O)N(CC(C)C)C[C@@H](O)[C@H](Cc2ccccc2)NC(=O)O[C@H]2CO[C@H]3OC[C@H](O)[C@H]32)cc1	1
COc1ccc(S(=O)(=O)N(CC(C)C)C[C@@H](O)[C@H](Cc2ccccc2)NC(=O)O[C@H]2CO[C@H]3OC[C@H](OCC(=O)NCc4ccccc4)[C@H]32)cc1	7.5
CNC(=O)CO[C@H]1CO[C@@H]2OC[C@H](OC(=O)N[C@@H](Cc3ccccc3)[C@H](O)CN(CC(C)C)S(=O)(=O)c3ccc(OC)cc3)[C@@H]21	2.3
COc1ccc(S(=O)(=O)N(CC(C)C)C[C@@H](O)[C@H](Cc2ccccc2)NC(=O)O[C@H]2CO[C@H]3OC[C@H](OCC(=O)N(C)C)[C@H]32)cc1	3

These compounds were tested on Human immunodeficiency virus 1 (assay: Ratio of EC50 for HIV-1 M1 harboring protease L10I, M46I, I64V, I84V, L90M, I93L mutant to EC50 for wild type HIV-1 3B). Details: not given.
Assay type: functional

SMILES	Ratio EC50
CNc1nc2ccc(S(=O)(=O)N(CC(C)C)C[C@@H](O)[C@H](Cc3ccccc3)NC(=O)O[C@H]3CO[C@H]4OC[C@H](Cl)[C@H]43)cc2o1	1.6
COc1ccc(S(=O)(=O)N(CC(C)C)C[C@@H](O)[C@H](Cc2ccccc2)NC(=O)O[C@H]2CO[C@H]3OC[C@H](O)[C@H]32)cc1	1.1
COc1ccc(S(=O)(=O)N(CC(C)C)C[C@@H](O)[C@H](Cc2ccccc2)NC(=O)O[C@H]2CO[C@H]3OC[C@H](OCC(=O)NCc4ccccc4)[C@H]32)cc1	5.6
CNC(=O)CO[C@H]1CO[C@@H]2OC[C@H](OC(=O)N[C@@H](Cc3ccccc3)[C@H](O)CN(CC(C)C)S(=O)(=O)c3ccc(OC)cc3)[C@@H]21	2.1
COc1ccc(S(=O)(=O)N(CC(C)C)C[C@@H](O)[C@H](Cc2ccccc2)NC(=O)O[C@H]2CO[C@H]3OC[C@H](OCC(=O)N(C)C)[C@H]32)cc1	1.8
